Data as given in ChEMBL document CHEMBL4765371, “Synthesis and evaluation of Na/K-ATP-ase inhibiting and cytotoxic in vitro activities of oleandrigenin and its selected 17β-(butenolidyl)- and 17β-(3-furyl)- analogues” (Eur J Med Chem, 2020).
Active and inactive are the calls of the source. No cut-off for these calls is given here.

Columns and labels:
CCRF-CEM = test: Cytotoxicity against human CEM cells assessed as reduction in cell viability incubated for 72 hrs by resazurin assay; assay type: functional, cell-based
In short: (§1)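 Cells (CEM, HeLa, MCF7, BJ fibroblasts) exposed to compounds for 72 h, viability read by resazurin staining. Values are means ± SD from at least three independent experiments run in triplicate.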

MCF7 = test: Cytotoxicity against human MCF7 cells assessed as reduction in cell viability incubated for 72 hrs by resazurin assay; assay type: functional, cell-based; conditions: MCF7, 72 h; in short: as §1
HeLa [1] = test: Cytotoxicity against human HeLa cells assessed as reduction in cell viability incubated for 72 hrs by resazurin assay; assay type: functional, cell-based; in short: as §1
BJ = test: Cytotoxicity against human BJ cells assessed as reduction in cell viability incubated for 72 hrs by resazurin assay; assay type: cell-based; in short: as §1
Sus scrofa = species on record: Sus scrofa; test: Inhibition of porcine kidney Na+/K+ ATPase at 50 uM assessed as enzyme residual activity using ATP as substrate incubated for 2 mins followed by substrate addition and measured after 6 mins (reference value: 100 +/-3.16%); assay type: tissue-based; conditions: time 8.0 min
HeLa [2] = test: Induction of cell cycle arrest in human HeLa cells assessed as decrease in accumulation of cells at G0/G1 phase at 1 to 10 uM incubated for 24 hrs by PI staining based flow cytometry analysis relative to control; assay type: functional; parameters: scale not given: the % may be the effect or the level left; conditions: dose 1-10 µM
In short: (§2)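 HeLa cells treated 24 h at 1 or 10 µM, then harvested, fixed and stained with propidium iodide. DNA content measured by flow cytometry and cells assigned to subG1 (apoptotic), G0/G1, S and G2/M. Compared with untreated and DMSO-only controls. Means of three independent experiments in triplicate; one-way ANOVA, p < 0.05.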

HeLa [3] = test: Induction of cell cycle arrest in human HeLa cells assessed as increase in accumulation at subG1 phase at 1 to 10 uM incubated for 24 hrs by PI staining based flow cytometry analysis relative to control; assay type: functional; conditions: dose 1-10 µM; in short: as §2
HeLa [4] = test: Induction of cell cycle arrest in human HeLa cells assessed as increase in accumulation at G2/M phase at 1 uM incubated for 24 hrs by PI staining based flow cytometry analysis relative to control; assay type: functional; in short: as §2
HeLa [5] = test: Induction of cell cycle arrest in human HeLa cells assessed as increase in accumulation at G2/M phase at 10 uM incubated for 24 hrs by PI staining based flow cytometry analysis relative to control; assay type: functional; in short: as §2
HeLa [6] = test: Induction of apoptosis in human HeLa cells assessed as fold increase in caspase 3/7 activity at 1 to 10 uM incubated for 24 hrs by fluorescence based assay relative to control; assay type: functional; conditions: dose 1-10 µM
HeLa [7] = test: Induction of apoptosis in human HeLa cells assessed as increase in PARP-1 cleavage at 10 uM incubated for 24 hrs by Western blotting analysis; assay type: functional, cell-based
In short: (§3)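 HeLa cells treated 24 h at 1 and 10 µM. Lysates resolved by SDS-PAGE and immunoblotted for PARP-1, caspase-7 zymogen and fragment, Mcl-1, Bcl-2, p53, phospho-Rb, total Rb, phospho-Src (Tyr416) and total Src. β-actin used as loading control. Compared with untreated controls; three repeats.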

HeLa [8] = test: Induction of apoptosis in human HeLa cells assessed as increase in caspase 7 fragmentation at 1 to 10 uM incubated for 24 hrs by Western blotting analysis; assay type: functional, cell-based; conditions: dose 1-10 µM; in short: as §3
HeLa [9] = test: Induction of apoptosis in human HeLa cells assessed as downregulation of Bcl2 protein expression at 1 uM incubated for 24 hrs by Western blotting analysis; assay type: functional, cell-based; in short: as §3
HeLa [10] = test: Induction of apoptosis in human HeLa cells assessed as downregulation of Mcl1 protein expression at 1 to 10 uM incubated for 24 hrs by Western blotting analysis; assay type: functional, cell-based; conditions: dose 1-10 µM; in short: as §3
HeLa [11] = test: Induction of apoptosis in human HeLa cells assessed as reduction in Rb phosphorylation at 1 to 10 uM incubated for 24 hrs by Western blotting analysis; assay type: functional, cell-based; conditions: dose 1-10 µM; in short: as §3
HeLa [12] = test: Induction of apoptosis in human HeLa cells assessed as reduction in Rb level at 1 to 10 uM incubated for 24 hrs by Western blotting analysis; assay type: functional, cell-based; conditions: dose 1-10 µM; in short: as §3
HeLa [13] = test: Downregulation of p53 protein expression in human HeLa cells at 1 to 10 uM incubated for 24 hrs by Western blotting analysis; assay type: functional, cell-based; conditions: dose 1-10 µM; in short: as §3
HeLa [14] = test: Induction of cell cycle arrest in human HeLa cells assessed as increase in accumulation at S phase at 1 to 10 uM incubated for 24 hrs by PI staining based flow cytometry analysis; assay type: functional; conditions: dose 1-10 µM; in short: as §2
HeLa [15] = test: Effect on Src kinase protein expression in human HeLa cells at 1 uM incubated for 24 hrs by western blot analysis; assay type: functional, cell-based; in short: as §3
HeLa [16] = test: Downregulation of Src kinase activity in human HeLa cells assessed as decrease in Src kinase phosphorylation at Tyr416 residue at 1 uM incubated for 24 hrs by Western blotting analysis
HeLa [17] = test: Induction of apoptosis in human HeLa cells assessed as downregulation of Bcl2 protein expression at 1 to 10 uM incubated for 24 hrs by Western blotting analysis; assay type: functional, cell-based; conditions: dose 1-10 µM; in short: as §3
HeLa [18] = test: Induction of apoptosis in human HeLa cells assessed as reduction in Rb phosphorylation at 1 uM incubated for 24 hrs by Western blotting analysis; assay type: functional, cell-based; in short: as §3

| SMILES | IC50 (CCRF-CEM) [µM] | IC50 (MCF7) [µM] | IC50 (HeLa [1]) [µM] | IC50 (BJ) [µM] | Activity (Sus scrofa) [%] | also measured |
| --- | --- | --- | --- | --- | --- | --- |
| CC(C)(C)[Si](C)(C)O[C@H]1CC[C@@]2(C)[C@H](CC[C@@H]3[C@@H]2CC[C@]2(C)[C@@H](c4ccoc4)[C@@H](O)C[C@]32O)C1 | 9.9 | 19.4 | 26.7 | 5.8 | 15.1 |  |
| CC(=O)O[C@H]1CC[C@@]2(C)[C@H](CC[C@@H]3[C@@H]2CC[C@]2(C)[C@@H](C4=CC(=O)OC4)[C@@H](OC(C)=O)C[C@]32O)C1 [GITOXIGENIN DIACETATE] | 0.4 | 1.7 | 1.1 | 0.2 | 101 | Activity (HeLa [2]): 4.4%; fold change (FC) (HeLa [3]): 2; Activity (HeLa [4]): 13.1%; Activity (HeLa [5]): 11.9%; fold change (FC) (HeLa [6]): 2; Activity (HeLa [7]): Active; Activity (HeLa [8]): Active; Activity (HeLa [9]): Active; Activity (HeLa [10]): Active; Activity (HeLa [11]): Active; Activity (HeLa [12]): Active; inhibition (HeLa [13]): Active; Activity (HeLa [14]): Active; Activity (HeLa [15]): inactive; inhibition (HeLa [16]): Active |
| C[C@]12CC[C@H](O)C[C@H]1CC[C@@H]1[C@@H]2CC[C@]2(C)[C@@H](c3ccoc3)[C@@H](O)C[C@]12O | 3.6 | 10.6 | 14.5 | 1.9 | 7.9 | Activity (HeLa [2]): 4.4%; fold change (FC) (HeLa [3]): 2; Activity (HeLa [4]): Active; Activity (HeLa [5]): Active; fold change (FC) (HeLa [6]): 2; Activity (HeLa [7]): Active; Activity (HeLa [8]): Active; Activity (HeLa [17]): Active; Activity (HeLa [10]): Active; Activity (HeLa [18]): inactive; Activity (HeLa [12]): Active; inhibition (HeLa [13]): Active; Activity (HeLa [14]): Active; Activity (HeLa [15]): inactive; inhibition (HeLa [16]): Active |
| C[C@]12CC[C@H](O)C[C@H]1CC[C@@H]1[C@@H]2CC[C@]2(C)[C@@H](c3ccoc3)[C@@H](O)[C@H]3O[C@]132 | > 50 | > 50 | > 50 | > 50 | 75.5 |  |
| CC(C)(C)[Si](C)(C)O[C@H]1CC[C@@]2(C)[C@H](CC[C@@H]3[C@@H]2CC[C@]2(C)[C@@H](c4ccoc4)[C@@H](O)[C@H]4O[C@]342)C1 | 34.7 | 14 | 32.3 | 16.3 | 74.4 |  |
| CC(=O)O[C@H]1CC[C@@]2(C)[C@H](CC[C@@H]3[C@@H]2CC[C@]2(C)[C@@H](c4ccoc4)[C@@H](OC(C)=O)C[C@]32O)C1 | 14.2 | 20.2 | 43.1 | 6.2 | 79.9 |  |
| CC(=O)O[C@H]1C[C@]2(O)[C@@H]3CC[C@@H]4C[C@@H](O[Si](C)(C)C(C)(C)C)CC[C@]4(C)[C@H]3CC[C@]2(C)[C@H]1c1ccoc1 | > 50 | > 50 | > 50 | > 50 | 69.1 |  |
| CO[C@H]1C[C@H](O[C@H]2CC[C@@]3(C)[C@H](CC[C@@H]4[C@@H]3CC[C@]3(C)[C@@H](C5=CC(=O)OC5)[C@@H](OC(C)=O)C[C@]43O)C2)O[C@@H](C)[C@@H]1O |  |  |  |  | 59.2 |  |
| CC(=O)O[C@H]1C[C@]2(O)[C@@H]3CC[C@@H]4C[C@@H](O)CC[C@]4(C)[C@H]3CC[C@]2(C)[C@H]1c1ccoc1 | 9.4 | 16.1 | 14.2 | 4 | 42.4 |  |
| CC(=O)O[C@H]1C[C@]2(O)[C@@H]3CC[C@@H]4C[C@@H](O[Si](C)(C)C(C)(C)C)CC[C@]4(C)[C@H]3CC[C@]2(C)[C@H]1C1=CC(=O)OC1 | 17.3 | 20.3 | 34.1 | 10.6 | 79.3 |  |
| CC(=O)O[C@H]1C[C@@]23O[C@@H]4OC(=O)C=C4[C@@H]1[C@@]2(C)CC[C@H]1[C@H]3CC[C@@H]2C[C@@H](O)CC[C@@]21C | > 50 | > 50 | > 50 | > 50 | 83.9 |  |
| CC(=O)O[C@H]1C[C@]2(O)[C@@H]3CC[C@@H]4C[C@@H](O)CC[C@]4(C)[C@H]3CC[C@]2(C)[C@H]1C1=CC(=O)OC1 |  |  |  |  | 64.8 | Activity (HeLa [2]): 4.4%; fold change (FC) (HeLa [6]): 2; Activity (HeLa [7]): Active; Activity (HeLa [8]): Active; Activity (HeLa [11]): Active; Activity (HeLa [12]): Active; inhibition (HeLa [13]): Active |
